{"source": "ChEMBL document CHEMBL1212872", "about": "“Dual inhibitors of inosine monophosphate dehydrogenase and histone deacetylase based on a cinnamic hydroxamic acid core structure” (Bioorg Med Chem, 2010)", "key": {"[1]": {"target": "Inosine-5'-monophosphate dehydrogenase 1 (Homo sapiens, UniProt P20839)", "sequence (P20839 whole entry)": "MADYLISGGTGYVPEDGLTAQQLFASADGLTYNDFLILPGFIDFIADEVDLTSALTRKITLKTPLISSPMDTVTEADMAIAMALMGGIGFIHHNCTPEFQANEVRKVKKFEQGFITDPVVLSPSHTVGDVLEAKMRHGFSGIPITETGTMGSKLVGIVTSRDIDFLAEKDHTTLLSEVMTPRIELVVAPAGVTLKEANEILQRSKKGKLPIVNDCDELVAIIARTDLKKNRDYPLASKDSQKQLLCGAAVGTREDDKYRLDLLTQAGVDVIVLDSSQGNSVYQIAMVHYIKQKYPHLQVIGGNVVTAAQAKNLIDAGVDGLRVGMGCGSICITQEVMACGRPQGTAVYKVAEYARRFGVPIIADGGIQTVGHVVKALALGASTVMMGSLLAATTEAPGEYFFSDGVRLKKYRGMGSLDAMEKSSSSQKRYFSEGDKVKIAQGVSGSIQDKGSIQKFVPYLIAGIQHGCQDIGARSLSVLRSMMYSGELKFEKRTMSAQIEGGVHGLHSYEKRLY", "test": "Inhibition of human IMPDH1", "conditions": "read-out: Ki(app)", "method_in_brief": "(§1)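 Run in duplicate with IMPDH1 at 150 nM or IMPDH2 at 50 nM, across a range of inhibitor concentrations. Buffer: 50 mM Tris pH 8.0, 100 mM KCl, 1 mM DTT, with 100 µM IMP and 100 µM NAD, at 25 °C. NADH formation followed at 340 nm. IC50 from a variable-slope sigmoidal fit of steady-state velocities; apparent Ki from the Morrison equation.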"}, "K562": {"test_system": "K562", "test": "Antiproliferative activity against human K562 cells after 72 hrs by MTS assay", "assay_type": "functional, cell-based", "conditions": "K562, 72 h"}, "[2]": {"test": "Inhibition of nuclear extract HDAC", "method_in_brief": "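HDAC nuclear extract tested with a commercial HDAC activity/inhibitor screening kit per its protocol. Inhibitors were dissolved in DMSO or methanol. IC50 from a variable-slope sigmoidal fit of end-point fractional fluorescence. Autofluorescence corrected using a compound concentration curve run under background-well conditions.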"}, "[3]": {"target": "Inosine-5'-monophosphate dehydrogenase 2 (Homo sapiens, UniProt P12268)", "test": "Inhibition of human IMPDH2", "conditions": "read-out: Ki(app)", "method_in_brief": "as §1"}}, "data": [{"compound": "COc1cc(NC(=O)NCc2ccc(/C=C/C(=O)NO)cc2)ccc1-c1cnco1", "values": [{"measurement": "Ki", "setting": "[1]", "value": 7800, "unit": "nM"}, {"measurement": "IC50", "setting": "K562", "value": 3500, "unit": "nM"}, {"measurement": "IC50", "setting": "[2]", "value": 26, "unit": "nM"}, {"measurement": "Ki", "setting": "[3]", "value": 1200, "unit": "nM"}]}, {"compound": "COc1cc(NC(=O)NCc2cccc(/C=C/C(=O)NO)c2)ccc1-c1cnco1", "values": [{"measurement": "Ki", "setting": "[1]", "value": 2300, "unit": "nM"}, {"measurement": "IC50", "setting": "K562", "value": 18000, "unit": "nM"}, {"measurement": "IC50", "setting": "[2]", "value": 830, "unit": "nM"}, {"measurement": "Ki", "setting": "[3]", "value": 340, "unit": "nM"}]}, {"compound": "COc1cc(NC(=O)NCc2ccc(/C=C/C(=O)NO)cc2)ccc1C#N", "values": [{"measurement": "Ki", "setting": "[1]", "value": "> 100000", "unit": "nM"}, {"measurement": "IC50", "setting": "[2]", "value": 36, "unit": "nM"}, {"measurement": "Ki", "setting": "[3]", "value": 11000, "unit": "nM"}]}, {"compound": "COc1cc(NC(=O)NCc2cccc(/C=C/C(=O)NO)c2)ccc1C#N", "values": [{"measurement": "Ki", "setting": "[1]", "value": 44000, "unit": "nM"}, {"measurement": "IC50", "setting": "K562", "value": 28000, "unit": "nM"}, {"measurement": "IC50", "setting": "[2]", "value": 640, "unit": "nM"}, {"measurement": "Ki", "setting": "[3]", "value": 2600, "unit": "nM"}]}, {"compound": "COc1cc(NC(=O)C(=O)NCc2ccc(/C=C/C(=O)NO)cc2)ccc1-c1cnco1", "values": [{"measurement": "Ki", "setting": "[1]", "value": 17000, "unit": "nM"}, {"measurement": "IC50", "setting": "K562", "value": 5300, "unit": "nM"}, {"measurement": "IC50", "setting": "[2]", "value": 230, "unit": "nM"}, {"measurement": "Ki", "setting": "[3]", "value": 1400, "unit": "nM"}]}, {"compound": "COc1cc(NC(=O)C(=O)NCc2cccc(/C=C/C(=O)NO)c2)ccc1-c1cnco1", "values": [{"measurement": "Ki", "setting": "[1]", "value": 4400, "unit": "nM"}, {"measurement": "IC50", "setting": "K562", "value": "> 100000", "unit": "nM"}, {"measurement": "IC50", "setting": "[2]", "value": 890, "unit": "nM"}, {"measurement": "Ki", "setting": "[3]", "value": 1500, "unit": "nM"}]}, {"compound": "COc1cc(NC(=O)Nc2ccc(/C=C/C(=O)NO)cc2)ccc1-c1cnco1", "values": [{"measurement": "Ki", "setting": "[1]", "value": 300, "unit": "nM"}, {"measurement": "IC50", "setting": "K562", "value": 4900, "unit": "nM"}, {"measurement": "IC50", "setting": "[2]", "value": 550, "unit": "nM"}, {"measurement": "Ki", "setting": "[3]", "value": 250, "unit": "nM"}]}, {"compound": "COc1cc(NC(=O)Nc2cccc(/C=C/C(=O)NO)c2)ccc1-c1cnco1", "values": [{"measurement": "Ki", "setting": "[1]", "value": 580, "unit": "nM"}, {"measurement": "IC50", "setting": "K562", "value": "> 100000", "unit": "nM"}, {"measurement": "IC50", "setting": "[2]", "value": 3000, "unit": "nM"}, {"measurement": "Ki", "setting": "[3]", "value": 120, "unit": "nM"}]}, {"compound": "COc1cc(NC(=O)Nc2ccc(/C=C/C(=O)NO)cc2)ccc1C#N", "values": [{"measurement": "Ki", "setting": "[1]", "value": 1200, "unit": "nM"}, {"measurement": "IC50", "setting": "K562", "value": 4000, "unit": "nM"}, {"measurement": "IC50", "setting": "[2]", "value": 630, "unit": "nM"}, {"measurement": "Ki", "setting": "[3]", "value": 230, "unit": "nM"}]}, {"compound": "COc1cc(NC(=O)Nc2cccc(/C=C/C(=O)NO)c2)ccc1C#N", "values": [{"measurement": "Ki", "setting": "[1]", "value": 8200, "unit": "nM"}, {"measurement": "IC50", "setting": "K562", "value": 38000, "unit": "nM"}, {"measurement": "IC50", "setting": "[2]", "value": 3400, "unit": "nM"}, {"measurement": "Ki", "setting": "[3]", "value": 1200, "unit": "nM"}]}, {"compound": "COc1cc(NC(=O)C(=O)Nc2ccc(/C=C/C(=O)NO)cc2)ccc1-c1cnco1", "values": [{"measurement": "Ki", "setting": "[1]", "value": 7100, "unit": "nM"}, {"measurement": "IC50", "setting": "K562", "value": 72000, "unit": "nM"}, {"measurement": "IC50", "setting": "[2]", "value": 17000, "unit": "nM"}, {"measurement": "Ki", "setting": "[3]", "value": 1800, "unit": "nM"}]}, {"compound": "COc1cc(NC(=O)C(=O)Nc2cccc(/C=C/C(=O)NO)c2)ccc1-c1cnco1", "values": [{"measurement": "Ki", "setting": "[1]", "value": 460, "unit": "nM"}, {"measurement": "IC50", "setting": "K562", "value": 28000, "unit": "nM"}, {"measurement": "IC50", "setting": "[2]", "value": 1800, "unit": "nM"}, {"measurement": "Ki", "setting": "[3]", "value": 200, "unit": "nM"}]}]}
